Source: ChEMBL document CHEMBL3865845 (J Med Chem, 2016)
Active and inactive are the calls of the source. The calls are words filed in the database; no cut-off is given here.

Assays:
[1] = Inhibition of HIV1 integrase activity assessed as suppression of viral replication in human MT2 cells; type: cell-based; settings: Human immunodeficiency virus 1, MT2
[2] = tested on: Human immunodeficiency virus 1; experiment: Potency index, ratio of IC50 for Bevirimat to IC50 for test compound for antiviral activity against bevirimat-resistant HIV1 NL4-3 harboring GagV370A mutant infected in human MT4 cells by p24 ELISA; type: functional
[3] = Cytotoxicity against human MT4 cells assessed as reduction in cell viability after 2 days by CytoTox-Glo assay; type: toxicity, cell-based; settings: mt4, 48 h
[4] = tested on: Human immunodeficiency virus 1; experiment: Antiinfective activity against wild type HIV1 NL4-3 assessed as inhibition of viral infection by measuring viral infection level in human TZM-bl cells at 2 uM after 48 hrs by luciferase reporter gene assay (reference value: 100%); type: functional; design: scale not given: the % may be the effect or the level left
How it was run: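 NL4-3 infection of TZM-bl cells with each compound at 2 µM, read by luminescence. Infection without compound served as control. % control infection = 100 × RLU(compound)/RLU(control).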

[5] = tested on: Human immunodeficiency virus 1; experiment: Resistance index, ratio of IC50 for bevirimat-resistant HIV1 NL4-3 harboring GagV370A mutant infected in human MT4 cells to IC50 for wild type HIV1 NL4-3 infected in human MT4 cells; type: functional
[6] = Elimination half life in healthy humans; type: ADME; settings: human, in vivo; read-out: beta t1/2
[7] = tested on: Human immunodeficiency virus 1; experiment: Antiviral activity against wild type HIV1 NL4-3 infected in human MT4 cells by p24 ELISA; type: functional, cell-based; settings: Human immunodeficiency virus 1, NL4-3, MT4
How it was run: (§1)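 Replication-inhibition IC50 values in MT-4 cells, each from three separate experiments.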

[8] = tested on: Human immunodeficiency virus 1; experiment: Antiviral activity against bevirimat-resistant HIV1 NL4-3 harboring GagV370A mutant infected in human MT4 cells by p24 ELISA; type: functional, cell-based; settings: Human immunodeficiency virus 1, NL4-3, MT4; how it was run: as §1
[9] = Half life in human liver microsomes at 1 uM in presence of NADPH by LC/MS/MS analysis; type: ADME
[10] = tested on: Human immunodeficiency virus 1; experiment: Potency index, ratio of IC50 for Bevirimat to IC50 for test compound for antiviral activity against wild type HIV1 NL4-3 infected in human MT4 cells by p24 ELISA; type: functional
[11] = Inhibition of HIV1 integrase activity assessed as suppression of viral replication in human H9 cells; type: cell-based; settings: Human immunodeficiency virus 1, H9
[12] = Selectivity index, ratio of CC50 for human MT4 cells to IC50 for wild type HIV1 NL4-3 infected in human MT4 cells; type: functional
How it was run: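 Index is CC50 (cytotoxicity in MT-4 cells) divided by IC50 (inhibition of HIV-1/NL4-3 replication in MT-4 lymphocytes). Values are from three separate experiments. A ratio below 5 was scored as no selective anti-HIV activity.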

[13] = tested on: COS; experiment: Inhibition of wild type HIV1 NL4-3 Env-mediated cell-cell fusion between viral envelope expressing virus-infected African green monkey COS cells to human TZM-bl cells incubated overnight by luciferase reporter gene assay; type: cell-based; settings: Human immunodeficiency virus 1

Row | SMILES | CC50 [3] [µM] | IC50 [7] [µM] | other results
1 | O=C(/C=C/c1ccc(O)c(O)c1)O[C@H](C(=O)O)[C@H](OC(=O)/C=C/c1ccc(O)c(O)c1)C(=O)O [CHICORIC ACID] | – | – | IC50 [1]: 4.2 µM
2 | C=C(C)[C@@H]1CC[C@]2(C(=O)N3CCN(C(=O)/C=C/c4ccc5c(c4)OCO5)CC3)CC[C@]3(C)[C@H](CC[C@@H]4[C@@]5(C)CC[C@H](OC(=O)CC(C)(C)C(=O)O)C(C)(C)[C@@H]5CC[C@]43C)[C@@H]12 | > 4.5 | 0.019 | Ratio IC50 [2]: 51; Activity [4]: 99%; Ratio IC50 [5]: 7.89 - 7.9; half-life [6]: 56.3 to 69.5 h; IC50 [8]: 0.15 µM; t1/2 [9]: 2.13 h; Ratio IC50 [10]: 3
3 | C=C(C)[C@@H]1CC[C@]2(C(=O)O)CC[C@]3(C)[C@H](CC[C@@H]4[C@@]5(C)CC[C@H](OC(=O)CC(C)(C)C(=O)O)C(C)(C)[C@@H]5CC[C@]43C)[C@@H]12 [BEVIRIMAT] | > 4.5 | 0.065 | Activity [4]: 98%; IC50 [8]: 7.71 µM; t1/2 [9]: 0.9 h
4 | C=C(C)[C@@H]1CC[C@]2(C(=O)N3CCNCC3)CC[C@]3(C)[C@H](CC[C@@H]4[C@@]5(C)CC[C@H](OC(=O)CC(C)(C)C(=O)O)C(C)(C)[C@@H]5CC[C@]43C)[C@@H]12 | > 1.5 | 0.49 | –
5 | C=C(C)[C@@H]1CC[C@]2(C(=O)N3CCN(C(=O)/C=C/c4ccc(OCOC)c(OCOC)c4)CC3)CC[C@]3(C)[C@H](CC[C@@H]4[C@@]5(C)CC[C@H](O)C(C)(C)[C@@H]5CC[C@]43C)[C@@H]12 | – | > 1 | –
6 | O=C(O)/C=C/c1ccc2c(c1)OCO2 | > 90 | > 90 | –
7 | O=C(/C=C/c1ccc(O)c(O)c1)O[C@@H]1C[C@](O)(C(=O)O)C[C@@H](OC(=O)/C=C/c2ccc(O)c(O)c2)[C@H]1O | – | – | IC50 [1]: 1.9 µM
8 | O=C(/C=C/c1ccc2c(c1)OCO2)N1CCNCC1 | > 90 | > 90 | –
9 | C=C(C)[C@@H]1CC[C@]2(C(=O)N3CCN(C(=O)/C=C/c4ccc(O)c(O)c4)CC3)CC[C@]3(C)[C@H](CC[C@@H]4[C@@]5(C)CC[C@H](OC(=O)CC(C)(C)C(=O)O)C(C)(C)[C@@H]5CC[C@]43C)[C@@H]12 | > 4.5 | 0.028 | Ratio IC50 [5]: 78.93; IC50 [8]: 2.21 µM
10 | C=C(C)[C@@H]1CC[C@]2(C(=O)N3CCN(C(=O)/C=C/c4ccc(OC)c(OC)c4)CC3)CC[C@]3(C)[C@H](CC[C@@H]4[C@@]5(C)CC[C@H](OC(=O)CC(C)(C)C(=O)O)C(C)(C)[C@@H]5CC[C@]43C)[C@@H]12 | > 4.5 | 0.029 | Ratio IC50 [2]: 1.39 - 51.4; Ratio IC50 [5]: 102.41; IC50 [8]: 2.97 µM
11 | C=C(C)[C@@H]1CC[C@]2(C(=O)N3CCN(CCCCC(=O)N4CCN(C(=O)/C=C/c5ccc6c(c5)OCO6)CC4)CC3)CC[C@]3(C)[C@H](CC[C@@H]4[C@@]5(C)CC[C@H](O)C(C)(C)[C@@H]5CC[C@]43C)[C@@H]12 | – | > 1 | –
12 | C=C(C)[C@@H]1CC[C@]2(C(=O)N3CCN(CCCCC(=O)N4CCN(C(=O)/C=C/c5ccc6c(c5)OCO6)CC4)CC3)CC[C@]3(C)[C@H](CC[C@@H]4[C@@]5(C)CC[C@H](OC(=O)CC(C)(C)C(=O)O)C(C)(C)[C@@H]5CC[C@]43C)[C@@H]12 | > 4.5 | 0.012 | Ratio IC50 [2]: 1.39 - 51.4; Ratio IC50 [5]: 460.83; IC50 [8]: 5.53 µM
13 | O=C(/C=C/c1ccc(O)c2c1[C@H](C(=O)O)[C@@H](c1ccc(O)c(O)c1)O2)O[C@H](Cc1ccc(O)c(O)c1)C(=O)O [LITHOSPERMIC ACID] | – | – | IC50 [11]: 2 µM
14 | C=C(C)[C@@H]1CC[C@]2(C(=O)N3CCN(C(=O)/C=C/c4ccc(OCOC)c(OCOC)c4)CC3)CC[C@]3(C)[C@H](CC[C@@H]4[C@@]5(C)CC[C@H](OC(=O)CC(C)(C)C(=O)O)C(C)(C)[C@@H]5CC[C@]43C)[C@@H]12 | > 4.5 | 0.05 | –
15 | O=C(O)/C=C/c1ccc(O)c(O)c1 [CAFFEIC ACID] | – | > 1 | Ratio CC50/IC50 [12]: <5
16 | C=C(C)[C@@H]1CC[C@]2(C(=O)N3CCN(C(=O)/C=C/c4ccc5c(c4)OCO5)CC3)CC[C@]3(C)[C@H](CC[C@@H]4[C@@]5(C)CC[C@H](O)C(C)(C)[C@@H]5CC[C@]43C)[C@@H]12 | – | > 1 | –
17 | C=C(C)[C@@H]1CC[C@]2(C(=O)NCCCCCCCNC(C)=O)CC[C@]3(C)[C@H](CC[C@@H]4[C@@]5(C)CC[C@H](O)C(C)(C)[C@@H]5CC[C@]43C)[C@@H]12 | – | – | inhibition [13]: Active
18 | C=C(C)[C@@H]1CC[C@]2(C(=O)N3CCN(C(=O)/C=C/c4ccc(OC)c(OC)c4)CC3)CC[C@]3(C)[C@H](CC[C@@H]4[C@@]5(C)CC[C@H](O)C(C)(C)[C@@H]5CC[C@]43C)[C@@H]12 | – | > 1 | –
